Data published in ChEMBL document CHEMBL5252659, “Discovery of a Potent and Selective Naphthyridine-Based Chemical Probe for Casein Kinase 2” (ACS Med Chem Lett, 2023).
Values after ≈ are worked out from the molar mass of the structure shown. Active and inactive are the calls of the source. No cut-off for these calls is given here.

What was measured:
[1] = Aqueous kinetic solubility of compound in PBS at pH 7.4 incubated for 24 hrs by Chemiluminescent nitrogen determination assay; type: physicochemical; conditions: for solubility kinetic at 24 h: PBS, pH 7.4, read-out: Kinetic_solubility; for Kinetic_solubility: buffer, pH 7.4, 24 h
STA-ET-10 = experiment: (§1) Antiproliferative activity against human STA-ET-10 cells assessed as inhibition of cell proliferation at 1 uM incubated for 5 days by WST-1 assay; type: functional; conditions: time 5.0 day
Method in brief: (§2)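 Ewing sarcoma cell lines were exposed to a single 1 μM concentration for 5 days. Viability was reported as percent viability, as part of a preliminary single-dose screen.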

RM-82 = experiment: (§3) Antiproliferative activity against human RM-82 cells assessed as inhibition of cell proliferation at 1 uM incubated for 5 days by WST-1 assay; type: functional; conditions: time 5.0 day
STA-ET-1 = experiment: (§4) Antiproliferative activity against human STA-ET-1 cells assessed as inhibition of cell proliferation at 1 uM incubated for 5 days by WST-1 assay; type: functional; conditions: time 5.0 day; method in brief: as §2
AMO1 [2] = experiment: Antiproliferative activity against pomalidomide resistant human AMO1 cells assessed as inhibition of cell proliferation at 1 uM incubated for 5 days by WST-1 assay; type: functional; parameters: scale not given: the % may be the effect or the level left; conditions: time 5 day
L-363 [3] = experiment: Antiproliferative activity against carfilzomib-resistant human L-363 cells assessed as inhibition of cell proliferation at 1 uM incubated for 5 days by WST-1 assay; type: functional; parameters: scale not given: the % may be the effect or the level left; conditions: time 5 day
AMO1 [4] = experiment: Antiproliferative activity against human AMO1 cells assessed as inhibition of cell proliferation at 1 uM incubated for 5 days by WST-1 assay; type: functional; parameters: scale not given: the % may be the effect or the level left; conditions: time 5 day
L-363 [5] = experiment: Antiproliferative activity against bortezomib-resistant human L-363 cells assessed as inhibition of cell proliferation at 1 uM incubated for 5 days by WST-1 assay; type: functional; parameters: scale not given: the % may be the effect or the level left; conditions: time 5 day
L-363 [6] = experiment: Antiproliferative activity against human L-363 cells assessed as inhibition of cell proliferation at 1 uM incubated for 5 days by WST-1 assay; type: functional; parameters: scale not given: the % may be the effect or the level left; conditions: time 5 day
[7] = Antiproliferative activity against human MUG-Chor1 cells assessed as inhibition of cell proliferation at 1 uM incubated for 5 days by WST-1 assay; type: functional; parameters: scale not given: the % may be the effect or the level left; conditions: time 5 day
[8] = molecular target: T1, Casein kinase II subunit alpha' (Homo sapiens, UniProt P19784); experiment: Inhibition of C-terminal Nano-Luc fused human CK2alpha' expressed in HEK293 cells using NanoBRET NanoGlo substrate in presence of tracer K5 by NanoBRET assay; type: cell-based
T1 sequence (P19784 whole entry, the tested form may be a part): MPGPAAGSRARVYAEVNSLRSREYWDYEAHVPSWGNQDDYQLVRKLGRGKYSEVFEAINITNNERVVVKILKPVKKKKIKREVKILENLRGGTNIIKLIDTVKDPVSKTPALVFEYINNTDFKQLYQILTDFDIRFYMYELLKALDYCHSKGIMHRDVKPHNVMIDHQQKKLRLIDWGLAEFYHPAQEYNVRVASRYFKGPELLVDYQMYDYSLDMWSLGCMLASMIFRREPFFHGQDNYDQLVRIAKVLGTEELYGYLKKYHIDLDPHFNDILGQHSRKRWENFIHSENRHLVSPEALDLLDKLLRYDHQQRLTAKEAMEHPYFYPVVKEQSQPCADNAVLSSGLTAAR

[9] = molecular target: T2, Casein kinase II subunit alpha (Homo sapiens, UniProt P68400); experiment: Inhibition of C-terminal Nano-Luc fused human CK2alpha expressed in HEK293 cells using NanoBRET NanoGlo substrate in presence of tracer K10 by NanoBRET assay; type: cell-based
T2 sequence (P68400 whole entry, the tested form may be a part): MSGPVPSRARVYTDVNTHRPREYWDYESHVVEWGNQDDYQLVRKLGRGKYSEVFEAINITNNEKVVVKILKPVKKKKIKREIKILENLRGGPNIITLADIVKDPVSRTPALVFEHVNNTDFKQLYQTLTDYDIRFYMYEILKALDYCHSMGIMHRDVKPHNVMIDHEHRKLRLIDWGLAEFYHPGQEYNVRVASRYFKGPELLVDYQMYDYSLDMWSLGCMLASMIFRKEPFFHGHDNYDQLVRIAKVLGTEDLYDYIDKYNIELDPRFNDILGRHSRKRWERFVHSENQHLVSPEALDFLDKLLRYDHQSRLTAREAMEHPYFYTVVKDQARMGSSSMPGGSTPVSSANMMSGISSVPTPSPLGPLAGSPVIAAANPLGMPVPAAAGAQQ

[10] = molecular target: T2, Casein kinase II subunit alpha; experiment: Inhibition of wild type human CK2alpha in presence of ATP by radiometric kinase assay
[11] = molecular target: Phosphatidylinositol 4-phosphate 5-kinase type-1 gamma (Homo sapiens) (UniProt O60331); experiment: Inhibition of wild type human PIP5K1C at 1 uM by DiscoverX scanMAX assay relative to control; values are per cent of control
Sequence of Phosphatidylinositol 4-phosphate 5-kinase type-1 gamma (Homo sapiens) (O60331 whole entry): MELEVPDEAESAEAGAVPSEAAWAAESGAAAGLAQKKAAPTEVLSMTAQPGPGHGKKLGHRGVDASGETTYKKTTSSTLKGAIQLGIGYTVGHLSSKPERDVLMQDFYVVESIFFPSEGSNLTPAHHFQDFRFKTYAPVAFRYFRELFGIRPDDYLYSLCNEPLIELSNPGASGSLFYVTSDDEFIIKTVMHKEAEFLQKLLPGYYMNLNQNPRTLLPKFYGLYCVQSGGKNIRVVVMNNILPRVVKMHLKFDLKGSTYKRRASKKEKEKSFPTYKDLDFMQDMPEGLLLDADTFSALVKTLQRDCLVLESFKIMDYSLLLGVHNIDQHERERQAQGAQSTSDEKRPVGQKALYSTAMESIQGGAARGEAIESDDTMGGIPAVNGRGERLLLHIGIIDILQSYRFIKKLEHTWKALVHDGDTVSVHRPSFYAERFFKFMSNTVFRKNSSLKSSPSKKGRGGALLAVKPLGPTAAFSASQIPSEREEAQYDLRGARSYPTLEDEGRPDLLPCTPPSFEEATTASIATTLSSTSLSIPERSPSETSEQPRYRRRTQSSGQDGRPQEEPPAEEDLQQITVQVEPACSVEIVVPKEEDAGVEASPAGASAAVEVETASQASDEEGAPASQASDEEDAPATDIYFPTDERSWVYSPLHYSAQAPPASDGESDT

[12] = molecular target: T1, Casein kinase II subunit alpha'; experiment: Inhibition of wild type human CK2alpha' in presence of ATP by radiometric kinase assay
[13] = as §1; type: functional; parameters: scale not given: the % may be the effect or the level left; conditions: time 5 day; method in brief: as §2
[14] = as §3; type: functional; parameters: scale not given: the % may be the effect or the level left; conditions: time 5 day
[15] = as §4; type: functional; parameters: scale not given: the % may be the effect or the level left; conditions: time 5 day; method in brief: as §2
[16] = Permeability of compound incubated for 5 hrs by PAMPA based CLND assay; type: ADME
MDA-MB-231 = experiment: Anticancer activity against human MDA-MB-231 cells assessed as cell growth inhibition at 2 to 10 uM incubated for 24 to 72 hrs by WST-1 assay; conditions: dose 2-10 µM, time lower […], time upper 72.0 hrs
[17] = molecular target: T3, Homeodomain-interacting protein kinase 2 (Homo sapiens, UniProt Q9H2X6); experiment: Inhibition of wild type human HIPK2 in presence of ATP by radiometric kinase assay
Target sequence in this assay (Q9H2X6 whole entry): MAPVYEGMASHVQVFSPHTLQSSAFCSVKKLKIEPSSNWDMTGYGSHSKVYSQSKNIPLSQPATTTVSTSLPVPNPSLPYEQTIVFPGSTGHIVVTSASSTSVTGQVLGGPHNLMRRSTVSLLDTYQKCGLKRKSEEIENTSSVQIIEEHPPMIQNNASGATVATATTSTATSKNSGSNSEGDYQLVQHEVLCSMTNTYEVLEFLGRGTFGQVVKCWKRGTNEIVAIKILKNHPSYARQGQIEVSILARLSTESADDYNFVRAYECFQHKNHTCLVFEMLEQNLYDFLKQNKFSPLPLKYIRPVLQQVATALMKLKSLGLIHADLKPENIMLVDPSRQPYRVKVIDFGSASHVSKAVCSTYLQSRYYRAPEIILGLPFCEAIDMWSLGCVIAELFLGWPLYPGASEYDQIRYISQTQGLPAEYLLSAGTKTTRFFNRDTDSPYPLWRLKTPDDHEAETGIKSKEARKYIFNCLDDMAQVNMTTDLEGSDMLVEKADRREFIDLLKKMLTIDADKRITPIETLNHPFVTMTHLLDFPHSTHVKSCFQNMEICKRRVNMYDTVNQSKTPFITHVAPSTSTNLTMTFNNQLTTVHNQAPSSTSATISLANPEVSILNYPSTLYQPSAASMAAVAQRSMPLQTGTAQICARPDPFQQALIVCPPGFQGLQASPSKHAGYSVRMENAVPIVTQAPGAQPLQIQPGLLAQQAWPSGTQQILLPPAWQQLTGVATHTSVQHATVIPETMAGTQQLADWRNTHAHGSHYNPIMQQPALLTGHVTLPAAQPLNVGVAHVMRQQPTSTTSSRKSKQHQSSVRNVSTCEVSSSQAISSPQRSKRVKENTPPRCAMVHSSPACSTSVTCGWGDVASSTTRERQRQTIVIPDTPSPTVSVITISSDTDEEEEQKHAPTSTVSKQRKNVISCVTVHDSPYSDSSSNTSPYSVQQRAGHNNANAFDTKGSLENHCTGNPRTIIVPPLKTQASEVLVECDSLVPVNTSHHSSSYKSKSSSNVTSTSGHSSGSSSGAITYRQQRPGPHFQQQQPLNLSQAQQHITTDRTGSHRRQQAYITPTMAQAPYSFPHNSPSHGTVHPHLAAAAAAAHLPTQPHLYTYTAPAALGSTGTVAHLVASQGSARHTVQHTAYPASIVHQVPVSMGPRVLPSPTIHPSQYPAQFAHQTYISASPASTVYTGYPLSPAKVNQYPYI

[18] = molecular target: Death-associated protein kinase 2 (Homo sapiens, UniProt Q9UIK4); experiment: Inhibition of wild type human DAPK2 in presence of ATP by radiometric kinase assay
Sequence of Death-associated protein kinase 2 (Q9UIK4 whole entry): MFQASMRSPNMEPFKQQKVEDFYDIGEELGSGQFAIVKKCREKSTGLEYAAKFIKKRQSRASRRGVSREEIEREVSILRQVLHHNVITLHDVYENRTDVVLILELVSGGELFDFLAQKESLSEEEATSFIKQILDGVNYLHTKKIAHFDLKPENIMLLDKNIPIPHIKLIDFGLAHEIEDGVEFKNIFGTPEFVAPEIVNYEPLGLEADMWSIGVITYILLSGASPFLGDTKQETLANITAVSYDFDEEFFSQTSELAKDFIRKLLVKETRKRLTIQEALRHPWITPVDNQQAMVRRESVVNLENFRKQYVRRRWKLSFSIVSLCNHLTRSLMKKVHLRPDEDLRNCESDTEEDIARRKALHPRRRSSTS

[19] = molecular target: T3, Homeodomain-interacting protein kinase 2; experiment: Inhibition of wild type human HIPK2 at 1 uM by DiscoverX scanMAX assay relative to control; values are per cent of control
Target sequence in this assay (Q9H2X6 whole entry, looked up): as the sequence (Q9H2X6 whole entry) above

`O=C(O)c1ccc2c(c1)nc(Nc1ccccc1)c1ccncc12` showed a solubility kinetic at 24 h [1] of 184 µM (≈ 58.1 µg/mL).

For `O=C(O)c1ccc2c(c1)nc(Nc1ccc(F)c(Cl)c1)c1ccncc12`, the Kinetic_solubility [1] was 148.4 µM.

In the case of `O=C(O)c1ccc2c(c1)nc(NCCc1ccccc1)c1ncncc12`, the Kinetic_solubility [1] is reported as 146.4 µM.

Molecule `O=C(O)c1ccc2c(c1)nc(Nc1ccc3ccccc3c1)c1ccncc12` has a Kinetic_solubility [1] of 32.8 µM.

For `N#Cc1cccc(Nc2nc3cc(C(=O)O)ccc3c3cncnc23)c1`, the Activity (STA-ET-10) was “inactive”, the Activity (RM-82) was “inactive” and the Activity (STA-ET-1) was “inactive”. The Kinetic_solubility [1] was 66.7 µM.

For `O=C(O)c1ccc2c(c1)nc(Nc1ccc(F)c(Cl)c1)c1ncncc12`, the Kinetic_solubility [1] was 49.1 µM.

In the case of `O=C(O)c1ccc2c(c1)nc(Nc1cccc(F)c1)c1ccncc12`, the solubility kinetic at 24 h [1] is reported as 237 µM (≈ 78.9 µg/mL).

With `N#Cc1cccc(Nc2nc3cc(C(=O)O)ccc3c3cnccc23)c1` the Activity (STA-ET-10) was “inactive”, the Activity (RM-82) was “inactive” and the Activity (STA-ET-1) was “inactive”. For the same molecule, the Kinetic_solubility [1] was 131.7 µM.

Molecule `O=C(O)c1ccc2c(c1)nc(Nc1ccc(Cl)cc1)c1ccncc12` has a Kinetic_solubility [1] of 25.3 µM.

With `CCC(=O)Nc1cc(Nc2cc(NC3CC3)n3ncc(C#N)c3n2)ccc1C` the Activity (STA-ET-10) was “inactive”, the Activity (AMO1 [2]) was 9% and the Activity (L-363 [3]) was 9%. For the same molecule, the Activity (AMO1 [4]) was 9%, the Activity (STA-ET-1) was “inactive” and the Activity (L-363 [5]) was 9%. The Activity (L-363 [6]) was 9% and the Activity [7] was 55%.

In the case of `O=C(O)c1ccc2c(c1)nc(NCCc1cccc(F)c1)c1ccncc12`, the solubility kinetic at 24 h [1] is reported as 188 µM (≈ 67.8 µg/mL).

In the case of `O=C(O)c1ccc2c(c1)nc(NCCc1cccc(F)c1)c1ncncc12`, the Kinetic_solubility [1] is reported as 147 µM.

For `COc1cccc(CCNc2nc3cc(C(=O)O)ccc3c3cnccc23)c1`, the solubility kinetic at 24 h [1] was 180 µM (≈ 67.4 µg/mL).

Molecule `O=C(O)c1ccc2c(c1)nc(Nc1ccccc1)c1ncncc12` has a solubility kinetic at 24 h [1] of 168 µM (≈ 53.2 µg/mL).

`O=C(O)c1ccc2c(c1)nc(Nc1ccc(Cl)cc1)c1ncncc12` gave a solubility kinetic at 24 h [1] of 209 µM (≈ 73.3 µg/mL).

For `O=C(O)c1ccc2c(c1)nc(NCc1ccccc1)c1ncccc12`, the IC50 [8] was over 10 µM, the IC50 [9] was over 10 µM and the IC50 [10] was over 10 µM. It also gave a residual activity [11] of 15% and an IC50 [12] of over 10 µM.

Molecule `O=C(O)c1ccc2c(c1)nc(Nc1ccc3ccccc3c1)c1ncncc12` has a Kinetic_solubility [1] of 54.3 µM.

For `O=C(O)c1ccc2c(c1)nc(NCCc1cccc(Cl)c1)c1ccncc12`, the solubility kinetic at 24 h [1] was 184 µM (≈ 69.5 µg/mL).

Work on `O=C(O)c1ccc2c(c1)nc(Nc1ccccc1Cl)c1ncncc12` yielded a Kinetic_solubility [1] of 121.8 µM.

Work on `O=C(O)c1ccc2c(c1)nc(Nc1cccc(Cl)c1)c1ccncc12` [SILMITASERTIB] yielded an Activity [13] of 63%, an Activity [14] of 63% and an Activity [15] of 21%. The permeability [16] was “Permeable”, the Activity (MDA-MB-231) was “Active” and the Kinetic_solubility [1] was 277.1 µM.

`COc1cccc(CCNc2nc3cc(C(=O)O)ccc3c3cncnc23)c1` showed a solubility kinetic at 24 h [1] of 152 µM (≈ 56.8 µg/mL).

`O=C(O)c1ccc2c(c1)nc(NCc1ccccc1)c1ccncc12` gave a solubility kinetic at 24 h [1] of 202 µM (≈ 66.7 µg/mL).

`O=C(O)c1ccc2c(c1)nc(NCCc1cccc(Cl)c1)c1ncncc12` gave a Kinetic_solubility [1] of 109.1 µM.

For `O=C(O)c1ccc2c(c1)nc(NCCc1ccccc1)c1ccncc12`, the solubility kinetic at 24 h [1] was 171 µM (≈ 58.9 µg/mL).

Molecule `COc1cccc(Nc2nc3cc(C(=O)O)ccc3c3cnccc23)c1` has a solubility kinetic at 24 h [1] of 190 µM (≈ 65.8 µg/mL).

In the case of `O=C(O)c1ccc2c(c1)nc(NCc1ccccc1)c1ncncc12`, the Activity (STA-ET-10) is reported as “inactive”, the IC50 [17] is reported as 600 nM and the Activity (RM-82) is reported as “inactive”. The Activity (AMO1 [4]) was 44%, the Activity (STA-ET-1) was “inactive” and the permeability [16] was “Permeable”. The IC50 [18] was 1500 nM, the residual activity [19] was 30% and the Activity (L-363 [6]) was 36%. It also gave a solubility kinetic at 24 h [1] of 211 µM (≈ 69.6 µg/mL).

`O=C(O)c1ccc2c(c1)nc(Nc1cccc(F)c1)c1ncncc12` showed a solubility kinetic at 24 h [1] of 192 µM (≈ 64.2 µg/mL).
